Consider 29 compounds from ChEMBL document CHEMBL2169785, “Inhibition of Acyl-CoA: cholesterol acyltransferase (ACAT), overexpression of cholesterol transporter gene, and protection of amyloid β (Aβ) oligomers-induced neuronal cell death by tricyclic pyrone molecules” (J Med Chem, 2012).

Each structure is given as a SMILES string. Activity calls are given as the source filed them. The calls are words filed in the database; no cut-off is given here.

Data set [1] can be described thus: Therapeutic index, ratio of TD50 for human MC65 cells to EC50 for […] human MC65 cells. Particulars: read-out: TI. It counts as cell-based. The method, boiled down: (§1)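 MC65 neuroblastoma cells carrying a tetracycline-repressible SβC gene (APP C99 fragment); induction causes intraneuronal Aβ oligomer accumulation and cell death after three days. Viability read by MTT. EC50 (median effective concentration for protection) and TD50 (median toxic concentration) derived; TI = TD50/EC50. Triplicate experiments, standard errors calculated.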

Data set [2] can be described thus: Cytotoxicity against human MC65 cells by MTT assay. It counts as cell-based. Particulars: read-out: TD50 (the source's name). The method, boiled down: as §1
A short description of data set [3]: Neuroprotective activity in […] human MC65 cells assessed as protection against APP-induced cell death by MTT assay. It counts as functional, cell-based. Put shortly:
as §1

Another data set relates to ACAT. In words: Therapeutic index, ratio of TD50 for human MC65 cells to IC50 for ACAT activity in human MC65 cells. It counts as cell-based. Particulars: read-out: TI.
A further data set has as its system Huh-7. In words: Induction of ABCA1 mRNA expression in human HuH7 cells after 24 hrs. It counts as functional, cell-based. The settings on record: Huh-7, 24 h. The method, boiled down:
(§2)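 Cells (MC65 or Huh-7) incubated 24 h with compound or mock medium. ABCA1 gene expression measured with a Gene Expression Assay and compared with mock-treated cells to derive EC50.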

A short description of data set [4]: Induction of ABCA1 mRNA expression in human MC65 cells after 24 hrs. The class given is functional, cell-based. The settings on record: MC65, 24 h. Put shortly:
as §2

In data set [5] the target is T1, Sterol O-acyltransferase 1 (Homo sapiens, UniProt P35610).
T1 sequence (P35610 whole entry): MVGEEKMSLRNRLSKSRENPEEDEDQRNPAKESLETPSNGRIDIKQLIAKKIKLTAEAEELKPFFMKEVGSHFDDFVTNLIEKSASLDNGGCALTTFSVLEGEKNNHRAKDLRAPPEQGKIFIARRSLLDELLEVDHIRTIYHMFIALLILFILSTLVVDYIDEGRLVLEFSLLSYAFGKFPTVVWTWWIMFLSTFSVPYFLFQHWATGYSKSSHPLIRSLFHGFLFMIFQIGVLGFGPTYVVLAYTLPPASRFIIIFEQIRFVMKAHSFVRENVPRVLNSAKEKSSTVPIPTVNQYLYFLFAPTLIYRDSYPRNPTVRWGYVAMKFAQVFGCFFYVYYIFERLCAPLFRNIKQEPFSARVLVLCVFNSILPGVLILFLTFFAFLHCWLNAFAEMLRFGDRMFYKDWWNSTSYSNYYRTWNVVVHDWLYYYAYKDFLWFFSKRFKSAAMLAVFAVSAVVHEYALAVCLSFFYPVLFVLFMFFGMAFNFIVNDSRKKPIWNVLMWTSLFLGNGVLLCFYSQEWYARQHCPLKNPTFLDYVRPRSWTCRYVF
As to the kind of experiment: Inhibition of ACAT activity in human MC65 cells using NBD-cholesterol staining after 24 hrs by fluorescence assay.

The next data set relates to MC65. In words: Neuroprotective activity in tetracycline-deprived human MC65 cells assessed as protection against APP-induced cell death up to 50 uM by MTT assay.

As to `COc1ccc(CNCC(C)[C@H]2CCC3=Cc4c(cc(C)oc4=O)O[C@H]3C2)c2ccccc12` (stereo not given in full), in data set [1], the selectivity ratio was determined as 24.6. Further, the CC50 in data set [2] was 15.3 µM. Further, in data set [3], the EC50 stood at 0.621 µM.
As to `Cc1cc2c(c(=O)o1)C=C1CC[C@H](C(C)CNC(=O)c3ccccc3O)C[C@@H]1O2` (stereo not given in full), the selectivity ratio in data set [1] stood at 1.07. For the same compound, in data set [2], the CC50 was determined as 6.69 µM. Moreover, in data set [3], the EC50 was found to be 6.25 µM.
`Cc1cc2c(c(=O)o1)C=C1CC[C@H](C(C)CNCc3cccc(O)c3)C[C@@H]1O2` (stereo not given in full): the selectivity ratio in data set [1] was > 10.7. In data set [2], the CC50 was > 50 µM. In data set [3], the EC50 is 4.66 µM.
Regarding `Cc1cc2c(c(=O)o1)C=C1CC[C@H](C(C)Cn3cnc(N)c4ncnc3-4)C[C@@H]1O2` (stereo not given in full), the selectivity ratio in the data set on ACAT was 33; in data set [1], 325. The concentration for a half-maximal effect (EC50) in the data set on Huh-7 was 0.6 µM; in data set [4], 0.9 µM; in data set [3], 0.12 µM. This compound displayed an IC50 in data set [5] of 1.2 µM. Moreover, the CC50 in data set [2] came out at 39 µM.
On to `CCCCCCCCCCC(C)(C)C(=O)Nc1c(OC)cc(OC)cc1OC`, for which, in the data set on MC65, the result was inactive.
Regarding `Cc1cc2c(c(=O)o1)C=C1CC[C@H](C(C)CNCc3ccc4c(c3)OCO4)C[C@@H]1O2` (mixture of isomers), the selectivity ratio in data set [1] is > 42.4. For the same compound, the CC50 in data set [2] was > 50 µM. For the same compound, the EC50 in data set [3] was 1.18 µM.
Consider `COc1cc(CNCC(C)[C@H]2CCC3=Cc4c(cc(C)oc4=O)O[C@H]3C2)cc(OC)c1O` (mixture of isomers), for which the selectivity ratio in data set [1] was > 39.7. The CC50 in data set [2] is > 50 µM. In data set [3], the concentration giving a half-maximal response (EC50) stood at 1.26 µM.
On to `Cc1cc2c(c(=O)o1)C=C1CC[C@H](C(C)CNCc3ccc(O)c4ccccc34)C[C@@H]1O2` (mixture of isomers), for which the EC50 worked out at 0.6 µM in the data set with Huh-7, 1.3 µM in data set [4] and 0.145 µM in data set [3]. Also, the CC50 in data set [2] turned out to be 13.7 µM.
On to `Cc1cc2c(c(=O)o1)C=C1CC[C@H](C(C)CNCc3c(O)ccc4ccccc34)C[C@@H]1O2` (mixture of isomers), for which, in data set [1], the selectivity ratio came to 133. Further, the CC50 in data set [2] is 26.4 µM. In addition, in data set [3], the EC50 turned out to be 0.198 µM.
Regarding `Cc1cc2c(c(=O)o1)C=C1CC[C@H](C(C)CNCc3cc(O)cc4ccccc34)C[C@@H]1O2` (mixture of isomers), the selectivity ratio in data set [1] amounted to 31.1. For the same compound, in data set [2], the CC50 was 18.2 µM. In addition, the EC50 in data set [3] was found to be 0.586 µM.
In the case of `Cc1cc2c(c(=O)o1)C=C1CC[C@H](C(C)CNCc3ccc4cc(O)ccc4c3)C[C@@H]1O2` (mixture of isomers), the selectivity ratio in data set [1] was 52.5. For the same compound, the CC50 in data set [2] is 24.1 µM. In data set [3], the EC50 was determined as 0.459 µM.
For `CC(=O)Oc1ccccc1C(=O)NCC(C)[C@H]1CCC2=Cc3c(cc(C)oc3=O)O[C@H]2C1` (mixture of isomers), the CC50 in data set [2] was 8.35 µM. Further, in data set [3], the EC50 is > 50 µM.
Take `Cc1cc2c(c(=O)o1)C=C1CC[C@H](C(C)CNCc3ccccc3)C[C@@H]1O2` (mixture of isomers): the selectivity ratio in data set [1] worked out at 11.5. For the same compound, the CC50 in data set [2] worked out at 37.3 µM. Further, the EC50 in data set [3] was found to be 3.24 µM.
`Cc1cc2c(c(=O)o1)C=C1CC[C@H](C(C)CNCc3ccc(O)cc3)C[C@@H]1O2` (mixture of isomers): the values for the EC50 (in the data set with Huh-7; in data set [4]; in data set [3]) were 0.6 µM, 1.1 µM and 0.07 µM, respectively. Besides, the CC50 in data set [2] turned out to be 37 µM.
As to `Cc1cc2c(c(=O)o1)C=C1CC[C@H](C(C)CNCc3ccc(OCCO)cc3)C[C@@H]1O2` (mixture of isomers), the selectivity ratio in data set [1] is > 2.04. Further, the CC50 in data set [2] is > 50 µM. The EC50 in data set [3] was 24.5 µM.
Turning to `Cc1cc2c(c(=O)o1)C=C1CC[C@H](C(C)CNCc3ccc(CO)cc3)C[C@@H]1O2` (mixture of isomers), the selectivity ratio in the data set on ACAT was > 36; in data set [1], > 495. In addition, the results for the EC50 in data set [4] and in data set [3] were 2.5 µM and 0.101 µM, respectively. The compound further gave an IC50 in data set [5] of 1.4 µM. In data set [2], the CC50 is > 50 µM.
Turning to `Cc1cc2c(c(=O)o1)C=C1CC[C@H](C(C)CNCc3ccc(C=O)cc3)C[C@@H]1O2` (mixture of isomers), the selectivity ratio in data set [1] is 6.15. In addition, the CC50 in data set [2] was 39.4 µM. Further, in data set [3], the EC50 is 6.41 µM.
`COC(=O)c1ccc(CNCC(C)[C@H]2CCC3=Cc4c(cc(C)oc4=O)O[C@H]3C2)cc1` (mixture of isomers): the selectivity ratio in data set [1] was > 65. For the same compound, the CC50 in data set [2] is > 50 µM. Moreover, the EC50 in data set [3] stood at 0.769 µM.
For `Cc1cc2c(c(=O)o1)C=C1CC[C@H](C(C)CNCc3ccc(Cl)cc3)C[C@@H]1O2` (mixture of isomers) the same measures were 17.2, 48 µM and 2.79 µM.
In the case of `Cc1cc2c(c(=O)o1)C=C1CC[C@H](C(C)CNCc3ccc(C#N)cc3)C[C@@H]1O2` (mixture of isomers), the CC50 in data set [2] is > 50 µM. The EC50 in data set [3] was > 50 µM.
With `Cc1cc2c(c(=O)o1)C=C1CC[C@H](C(C)CNCc3ccc(N(C)C)cc3)C[C@@H]1O2` (mixture of isomers), in data set [1], the selectivity ratio came out at 8.76. Moreover, in data set [2], the CC50 came out at 38.2 µM. Besides, the EC50 in data set [3] worked out at 4.36 µM.
Take `Cc1cc2c(c(=O)o1)C=C1CC[C@H](C(C)CNCc3ccccc3O)C[C@@H]1O2` (mixture of isomers): in data set [1], the selectivity ratio was 12.6. In data set [2], the CC50 amounted to 30.7 µM. Also, the EC50 in data set [3] was 2.44 µM.
For `COc1cc(CNCC(C)[C@H]2CCC3=Cc4c(cc(C)oc4=O)O[C@H]3C2)ccc1O` (mixture of isomers) the same measures were 109, 26.3 µM and 0.242 µM.
For `Cc1cc2c(c(=O)o1)C=C1CC[C@H](C(C)CNCc3ccc(O)c([N+](=O)[O-])c3)C[C@@H]1O2` (mixture of isomers), in data set [1], the selectivity ratio was > 13. Moreover, the CC50 in data set [2] is > 50 µM. Further, the EC50 in data set [3] worked out at 3.85 µM.
Turning to `Cc1cc2c(c(=O)o1)C=C1CC[C@H](C(C)CNCc3ccc(O)c(Br)c3)C[C@@H]1O2` (mixture of isomers), the selectivity ratio in data set [1] is > 78.2. Further, the CC50 in data set [2] was > 50 µM. Also, the EC50 in data set [3] stood at 0.639 µM.
Consider `Cc1cc2c(c(=O)o1)C=C1CC[C@H](C(C)CNCc3ccc(O)c(F)c3)C[C@@H]1O2` (mixture of isomers), for which the selectivity ratio in the data set with ACAT was > 28; in data set [1] it was > 746. Besides, the EC50 turned out to be 2.2 µM in data set [4] and 0.067 µM in data set [3]. The compound also yielded an IC50 in data set [5] of 1.8 µM. Further, the CC50 in data set [2] was > 50 µM.
Turning to `COc1ccc(CNCC(C)[C@H]2CCC3=Cc4c(cc(C)oc4=O)O[C@H]3C2)cc1O` (mixture of isomers), the selectivity ratio in data set [1] is > 32.1. Moreover, the CC50 in data set [2] is > 50 µM. Further, the EC50 in data set [3] was 1.56 µM.
As for `Cc1cc2c(c(=O)o1)C=C1CC[C@H](C(C)CNCc3ccc(OCc4ccccc4)c(OCc4ccccc4)c3)C[C@@H]1O2` (mixture of isomers), the selectivity ratio in data set [1] turned out to be 14.2. For the same compound, in data set [2], the CC50 came to 9.38 µM. Moreover, the EC50 in data set [3] came to 0.662 µM.
Take `COc1ccc(CNCC(C)[C@H]2CCC3=Cc4c(cc(C)oc4=O)O[C@H]3C2)cc1` (single isomer, unassigned): the selectivity ratio in data set [1] was > 18.1. The CC50 in data set [2] is > 50 µM. Moreover, the EC50 in data set [3] is 2.77 µM.
